From ChEMBL document CHEMBL3588850, “Multivalent Amino Sugars to Recognize Different TAR RNA Conformations” (Medchemcomm, 2014)
The source made the active and inactive calls. The calls are words filed in the database; no cut-off is given here.

What was measured:
Nucleic Acid [1] = assay: Induction of conformational changes in wild type HIV1 TAR RNA assessed as changes in 210 to 220 nm region using 1 molar equivalents of compound at pH 6.8 by CD spectroscopy; type: nucleic-acid assay; conditions: Human immunodeficiency virus 1
Nucleic Acid [2] = assay: Induction of conformational changes in wild type HIV1 TAR RNA assessed as increase in intensity in 265 nm region using 1 molar equivalents of compound at pH 6.8 by CD spectroscopy; type: nucleic-acid assay; conditions: Human immunodeficiency virus 1
Nucleic Acid [3] = assay: Induction of conformational changes in HIV1 TAR RNA bulgeless mutant assessed as induction of red shift in CD spectra region using 1 molar equivalents of compound at pH 6.8 by CD spectroscopy; type: nucleic-acid assay; conditions: Human immunodeficiency virus 1
Method in brief: (§1)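 Spectra recorded before and after adding 1 molar equivalent ligand (≤1% v/v, in buffer). Scan 325–200 nm at 500 nm/min, 1 nm bandwidth, 1 cm cuvette, 20 °C. Each spectrum is the average of 10 scans; ΔCD plotted.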

Nucleic Acid [4] = assay: Induction of conformational changes in HIV1 TAR RNA tetraloop mutant assessed as induction of red shift in CD spectra region using 1 molar equivalents of compound at pH 6.8 by CD spectroscopy; type: nucleic-acid assay; conditions: Human immunodeficiency virus 1; method in brief: as §1
Nucleic Acid [5] = assay: Induction of conformational changes in HIV1 TAR RNA bulgeless tetraloop mutant assessed as induction of red shift in CD spectra region using 1 molar equivalents of compound at pH 6.8 by CD spectroscopy; type: nucleic-acid assay; conditions: Human immunodeficiency virus 1; method in brief: as §1
Nucleic Acid [6] = assay: Induction of conformational changes in HIV1 TAR RNA U3 bulge mutant assessed as induction of red shift in CD spectra region using 1 molar equivalents of compound at pH 6.8 by CD spectroscopy; type: nucleic-acid assay; conditions: Human immunodeficiency virus 1; method in brief: as §1
Nucleic Acid [7] = assay: Induction of conformational changes in HIV1 TAR RNA bulgeless mutant assessed as changes in 260 to 270 nm region using 1 molar equivalents of compound at pH 6.8 by CD spectroscopy; type: nucleic-acid assay; conditions: Human immunodeficiency virus 1; method in brief: as §1
Nucleic Acid [8] = assay: Induction of conformational changes in HIV1 TAR RNA tetraloop mutant assessed as changes in 260 to 270 nm region using 1 molar equivalents of compound at pH 6.8 by CD spectroscopy; type: nucleic-acid assay; conditions: Human immunodeficiency virus 1; method in brief: as §1
Nucleic Acid [9] = assay: Induction of conformational changes in HIV1 TAR RNA bulgeless tetraloop mutant assessed as changes in 260 to 270 nm region using 1 molar equivalents of compound at pH 6.8 by CD spectroscopy; type: nucleic-acid assay; conditions: Human immunodeficiency virus 1; method in brief: as §1
Nucleic Acid [10] = assay: Induction of conformational changes in HIV1 TAR RNA U3 bulge mutant aassessed as changes in 260 to 270 nm region using 1 molar equivalents of compound at pH 6.8 by CD spectroscopy; type: nucleic-acid assay; conditions: Human immunodeficiency virus 1; method in brief: as §1
Nucleic Acid [11] = assay: Induction of conformational changes in HIV1 TAR RNA bulgeless mutant assessed as changes in 210 to 220 nm region using 1 molar equivalents of compound at pH 6.8 by CD spectroscopy; type: nucleic-acid assay; conditions: Human immunodeficiency virus 1; method in brief: as §1
Nucleic Acid [12] = assay: Induction of conformational changes in HIV1 TAR RNA tetraloop mutant assessed as changes in 210 to 220 nm region using 1 molar equivalents of compound at pH 6.8 by CD spectroscopy; type: nucleic-acid assay; conditions: Human immunodeficiency virus 1; method in brief: as §1
Nucleic Acid [13] = assay: Induction of conformational changes in HIV1 TAR RNA bulgeless tetraloop mutant assessed as changes in 210 to 220 nm region using 1 molar equivalents of compound at pH 6.8 by CD spectroscopy; type: nucleic-acid assay; conditions: Human immunodeficiency virus 1; method in brief: as §1
Nucleic Acid [14] = assay: Induction of conformational changes in HIV1 TAR RNA U3 bulge mutant aassessed as changes in 210 to 220 nm region using 1 molar equivalents of compound at pH 6.8 by CD spectroscopy; type: nucleic-acid assay; conditions: Human immunodeficiency virus 1; method in brief: as §1
[15] = system: Human immunodeficiency virus 1; assay: Induction of thermal stability changes in wild type HIV1 TAR RNA assessed as change in melting temperature using 1 molar equivalents of compound pre-incubated for 4 hrs at pH 6.8 at 4 degC before test by UV thermal denaturation assay
[16] = system: Human immunodeficiency virus 1; assay: Induction of thermal stability changes in HIV1 TAR RNA U3 bulge mutant assessed as change in melting temperature using 1 molar equivalents of compound pre-incubated for 4 hrs at pH 6.8 at 4 degC before test by UV thermal denaturation assay
Method in brief: (§2)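 TAR RNA mutants at 1 μM/strand mixed with 1 or 2 molar equivalents of ligand in 100 mM KCl, 10 mM SC, 0.5 mM EDTA, pH 6.8, then held 4 h at 4 °C. Absorbance at 260 nm in 1 cm cuvettes, 15–100 °C, heating 0.3 °C/min. Tm taken from first-derivative plots and compared with the no-ligand sample.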

[17] = system: Human immunodeficiency virus 1; assay: Induction of thermal stability changes in HIV1 TAR RNA tetraloop mutant assessed as change in melting temperature using 1 molar equivalents of compound pre-incubated for 4 hrs at pH 6.8 at 4 degC before test by UV thermal denaturation assay; method in brief: as §2
[18] = system: Human immunodeficiency virus 1; assay: Induction of thermal stability changes in HIV1 TAR RNA bulgeless mutant assessed as change in melting temperature using 1 molar equivalents of compound pre-incubated for 4 hrs at pH 6.8 at 4 degC before test by UV thermal denaturation assay; method in brief: as §2
[19] = system: Human immunodeficiency virus 1; assay: Induction of thermal stability changes in HIV1 TAR RNA bulgeless tetraloop mutant assessed as change in melting temperature using 1 molar equivalents of compound pre-incubated for 4 hrs at pH 6.8 at 4 degC before test by UV thermal denaturation assay; method in brief: as §2
Nucleic Acid [20] = assay: Binding affinity to wild type HIV1 TAR RNA at pH 6.8 by ethidium bromide displacement assay; type: nucleic-acid assay, Human immunodeficiency virus 1
Method in brief: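 TAR RNA (200 nM/strand) and EtBr (5 μM) in 100 mM KCl, 10 mM SC, 0.5 mM EDTA, pH 6.8, titrated with ligand aliquots (at most 4% v/v). Fluorescence excited at 545 nm and read at 610 nm. IC50 is the ligand concentration that displaces 50% of EtBr, taken from a sigmoidal fit of fraction displaced versus log ligand concentration.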

Nucleic Acid [21] = assay: Binding affinity to HIV1 TAR RNA tetraloop mutant at pH 6.8 by ethidium bromide displacement assay; type: nucleic-acid assay, Human immunodeficiency virus 1
Method in brief: (§3)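 Synthetic 2′-ACE-protected TAR RNA, deprotected, heated 98 °C 5 min, then ice-cooled 15 min. TAR RNA at 200 nM/strand with ethidium bromide 5 μM in 100 mM KCl, 10 mM SC, 0.5 mM EDTA, pH 6.8. Ligand added stepwise, ≤4% v/v. Excitation 545 nm, emission 580–660 nm, intensity at 610 nm normalized. IC50 from sigmoidal fit of fraction EtBr displaced vs log ligand; association constants from Scatchard analysis.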

Nucleic Acid [22] = assay: Binding affinity to HIV1 TAR RNA bulgeless tetraloop mutant at pH 6.8 by ethidium bromide displacement assay; type: nucleic-acid assay, Human immunodeficiency virus 1; method in brief: as §3
Nucleic Acid [23] = assay: Binding affinity to HIV1 TAR RNA U3 bulge mutant at pH 6.8 by ethidium bromide displacement assay; type: nucleic-acid assay, Human immunodeficiency virus 1; method in brief: as §3
Nucleic Acid [24] = assay: Binding affinity to wild type HIV1 TAR RNA assessed as association constant at pH 6.8 by ethidium bromide displacement assay based Scatchard analysis method; type: nucleic-acid assay; conditions: Human immunodeficiency virus 1
Method in brief: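 Ethidium bromide displacement: 5 μM EtBr with TAR RNA at 200 nM/strand (under 20% of EtBr bound) in 100 mM KCl, 10 mM SC, 0.5 mM EDTA, pH 6.8. Ligand added in concentrated aliquots, at most 4% v/v. Excitation 545 nm, emission 580–660 nm, intensity at 610 nm. Association constant obtained by Scatchard analysis of the titration data.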

Nucleic Acid [25] = assay: Binding affinity to HIV1 TAR RNA bulgeless mutant assessed as association constant at pH 6.8 by ethidium bromide displacement assay based Scatchard analysis method; type: nucleic-acid assay; conditions: Human immunodeficiency virus 1; method in brief: as §3
Nucleic Acid [26] = assay: Binding affinity to HIV1 TAR RNA tetraloop mutant assessed as association constant at pH 6.8 by ethidium bromide displacement assay based Scatchard analysis method; type: nucleic-acid assay; conditions: Human immunodeficiency virus 1; method in brief: as §3
Nucleic Acid [27] = assay: Binding affinity to HIV1 TAR RNA bulgeless tetraloop mutant assessed as association constant at pH 6.8 by ethidium bromide displacement assay based Scatchard analysis method; type: nucleic-acid assay; conditions: Human immunodeficiency virus 1; method in brief: as §3
Nucleic Acid [28] = assay: Binding affinity to HIV1 TAR RNA U3 bulge mutant at assessed as association constant at pH 6.8 by ethidium bromide displacement assay based Scatchard analysis method; type: nucleic-acid assay; conditions: Human immunodeficiency virus 1; method in brief: as §3
Nucleic Acid [29] = assay: Binding affinity to wild type HIV1 TAR RNA assessed as induction of chemical shifts changes of GH1 and UH3 regions by NMR spectroscopy; type: nucleic-acid assay; conditions: Human immunodeficiency virus 1
Method in brief: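 Imino-region 1D 1H jump-return echo spectra recorded at 298 K on an 850 MHz instrument with a cryoprobe, with increasing amounts of ligand added.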

Nucleic Acid [30] = assay: Binding affinity to HIV1 TAR RNA tetraloop mutant assessed as induction of imino chemical shifts changes by NMR spectroscopy; type: nucleic-acid assay; conditions: Human immunodeficiency virus 1

For `NC[C@@H]1O[C@H](O[C@H]2[C@@H](O)[C@H](O[C@@H]3[C@@H](O)[C@H](N)C[C@H](N)[C@H]3O[C@H]3O[C@H](CN)[C@@H](O)[C@H](O)[C@H]3N)O[C@@H]2Cn2cc(COCc3cn(C[C@H]4O[C@@H](O[C@@H]5[C@@H](O)[C@H](N)C[C@H](N)[C@H]5O[C@H]5O[C@H](CN)[C@@H](O)[C@H](O)[C@H]5N)[C@H](O)[C@@H]4O[C@H]4O[C@@H](CN)[C@@H](O)[C@H](O)[C@H]4N)nn3)nn2)[C@H](N)[C@@H](O)[C@@H]1O`, which Activity (Nucleic Acid [1]) is on record?
Its Activity is “Active”.

What about the Activity (Nucleic Acid [2]) of the same molecule?
Its Activity is “inactive”.

And the Activity (Nucleic Acid [3])?
Its Activity is “Active”.

And the Activity (Nucleic Acid [4])?
The Activity was “Active”.

What about the Activity (Nucleic Acid [5]) of the same molecule?
Its Activity is “Active”.

What about the Activity (Nucleic Acid [6]) of the same molecule?
Its Activity is “Active”.

What about the Activity (Nucleic Acid [7]) of the same molecule?
Its Activity is “Active”.

What about the Activity (Nucleic Acid [8]) of the same molecule?
Its Activity is “Active”.

And the Activity (Nucleic Acid [9])?
The Activity was “Active”.

What about the Activity (Nucleic Acid [10]) of the same molecule?
The Activity was “Active”.

And the Activity (Nucleic Acid [11])?
The Activity was “inactive”.

What about the Activity (Nucleic Acid [12]) of the same molecule?
Its Activity is “inactive”.

What about the Activity (Nucleic Acid [13]) of the same molecule?
Its Activity is “inactive”.

And the Activity (Nucleic Acid [14])?
Its Activity is “Active”.

And the ΔTm [15]?
The ΔTm was 10.2 °C.

What about the ΔTm [16] of the same molecule?
Its ΔTm is 8.5 °C.

What about the ΔTm [17] of the same molecule?
The ΔTm was 6 °C.

And the ΔTm [18]?
Its ΔTm is 5 °C.

What about the ΔTm [19] of the same molecule?
The ΔTm was > 5 °C.

What about the IC50 (Nucleic Acid [20]) of the same molecule?
Its IC50 is 112 nM.

What about the IC50 (Nucleic Acid [21]) of the same molecule?
The IC50 was 156 nM.

And the IC50 (Nucleic Acid [22])?
Its IC50 is 122 nM.

And the IC50 (Nucleic Acid [23])?
The IC50 was 186 nM.

And the K (Nucleic Acid [24])?
Its K is 1.2 ×10⁸ /M.

What about the K (Nucleic Acid [25]) of the same molecule?
Its K is 7.5 ×10⁷ /M.

What about the K (Nucleic Acid [26]) of the same molecule?
The K was 2.7 ×10⁷ /M.

And the K (Nucleic Acid [27])?
Its K is 2.3 ×10⁸ /M.

What about the K (Nucleic Acid [28]) of the same molecule?
The K was 1.6 ×10⁷ /M.

And the Activity (Nucleic Acid [29])?
Its Activity is “Dose-dependent effect”.

And the Activity (Nucleic Acid [30])?
The Activity was “Active”.
